Compound activity as filed in PubChem BioAssay.
Kir21 inh = Kir2.1 (mouse) channel inhibition. P35561. HEK293-Kir2.1, FluxOR thallium flux fluorescence; stronger effect = lower value. B-score at 10 µM. 310,000 tested, 0.85% active. AID 1672;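 active means fluorescence ratio B-score at or below minus 3 SD of library scores, with starting-brightness B-score within 2 SD, cut at about -4.2 in these data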;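 further: channel flux triggered by added potassium and thallium sulfate stimulus; B-score of peak minus minimum fluorescence over baseline after thallium stimulus; more negative B-score means stronger Kir2.1 block with less thallium influx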
KCNK3 block = human KCNK3 channel inhibition, primary screen. O14649. CHO-KCNK3 thallium flux, FluxOR fluorescence; stronger effect = lower value. B-score at 10 µM. 340,000 tested, 0.84% active. AID 602410;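 active means B-score under library mean minus 4 SD, starting fluorescence ratio at most library mean plus 5 SD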;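 further: more negative B-score means stronger inhibition of thallium flux through KCNK3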
Target sequence (O14649 whole entry, looked up): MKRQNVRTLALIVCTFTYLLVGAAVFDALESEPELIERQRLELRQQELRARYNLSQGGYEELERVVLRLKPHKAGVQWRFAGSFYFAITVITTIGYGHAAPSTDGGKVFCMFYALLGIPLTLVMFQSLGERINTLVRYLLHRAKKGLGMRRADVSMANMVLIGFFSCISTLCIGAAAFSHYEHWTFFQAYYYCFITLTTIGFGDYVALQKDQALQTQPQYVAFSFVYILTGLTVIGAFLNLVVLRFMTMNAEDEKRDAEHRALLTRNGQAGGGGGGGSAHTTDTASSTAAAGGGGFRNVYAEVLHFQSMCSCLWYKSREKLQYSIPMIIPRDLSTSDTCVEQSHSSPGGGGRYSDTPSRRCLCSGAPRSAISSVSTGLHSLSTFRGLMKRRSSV
KCNK9 block = human KCNK9 channel inhibition; HEK293 KCNK9, FluxOR thallium flux fluorescence; stronger effect = lower value; 310,000 tested, 1.2% active; B-score at 10 µM; Q9NPC2;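 active means ratio B-score over 3 SD below the library mean, with starting fluorescence within 5 SD of its mean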;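 further: negative B-score means less thallium flux so channel inhibition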
KCNQ1 inh = inhibitors of human KCNQ1 potassium channel | B-score at 10 µM | P51787 | 310,000 tested, 1.3% active | CHO-K1 KCNQ1, FluxOR thallium flux fluorescence; stronger effect = higher value;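 active means compounds whose thallium flux B-score, printed positive for inhibition, exceeds three library SD while starting fluorescence stays within three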;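 further: channel opened by potassium depolarization with thallium stimulus after 20 min compound exposure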
KCNQ1 act = human KCNQ1 channel potentiation or activation. CHO-K1 KCNQ1, thallium flux FluxOR fluorescence; stronger effect = higher value. B-score at 10 µM. 310,000 tested, 0.35% active. AID 2648;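 active means fluorescence ratio B-score, a plate-corrected score, at least three library SD, with initial intensity B-score within 5 SD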
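Assay system: stable KCNQ1 CHO-K1 line; medium: assay buffer, equal DMSO in all wells; timing: 90 min dye loading and 20 min compound exposure, both at room temperature; technique: kinetic FluxOR thallium fluorescence, 10-s 1-Hz baseline, 110-s post-stimulus read; read-out basis: B score of baseline-normalized fluorescence ratio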
hERG rescue = compounds protecting human hERG from proarrhythmic drug block | CHO-hERG, FluxOR thallium flux, dofetilide IC70 present | activation (rescue from dofetilide block), less the hit threshold, % at 10 µM | 310,000 tested, 0.51% active | AID 1511;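 active means activation above the mean of controls blocked by dofetilide plus 5 SD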;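 further: thallium influx through hERG after potassium depolarization seen as dye fluorescence rise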
KCNK9 block conf = human KCNK9 inhibitor confirmation | AID 492992 | shares compounds with KCNK9 block | HEK293 KCNK9 cells, FluxOR thallium flux fluorescence | 4,900 tested, 43% active | inhibition, % at 10 µM;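 active means thallium signal inhibited by more than 5 SD of the compound-free buffer control wells, on both duplicate plates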;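 further: 0% = assay buffer control wells without compound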
Kir21 sel = mouse Kir2.1 off-target activity of KCNK9 modulators; AID 492993; Kir2.1 cells, FluxOR thallium flux fluorescence; inhibition, % at 10 µM; 4,900 tested, 4% active; shares compounds with KCNK9 block;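 active means thallium signal drop more than 5 SD beyond the mean of the no-compound control wells, seen in both duplicate plates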;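 further: signal is fluorescence rise after thallium addition divided by baseline fluorescence; plate controls were assay buffer only for no effect and full block by chlorpromazine control for full effect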
HEK293 Tl ctr = second counter-screen for KCNK9 modulators: effect in non-induced cells. shares compounds with KCNK9 block. non-induced KCNK9-HEK293, FluxOR thallium flux. inhibition, % at 10 µM. 4,900 tested, 40% active. AID 492997;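 active means thallium signal drop beyond 5 SD of the untreated control mean, on both duplicate plates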;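 further: plate controls were buffer only IC0 wells for no effect and SID17386958 at its maximal inhibitory level for full effect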
The depositor's hits bear a star; i = inactive; · = no result shown. Sampled rows, rich in hits. Any-hit rate of the full collection: about 3.7%.

SMILES | Kir21 inh | KCNK3 block | KCNK9 block | KCNQ1 inh | KCNQ1 act | hERG rescue | KCNK9 block conf | Kir21 sel | HEK293 Tl ctr
O=C(OCC(=O)N1CCCc2ccccc21)c1cccc(C(F)(F)F)c1 | 0.01 | i | i | i | i | -12 | i | i | i
COc1ccccc1CNC(=O)c1ccccc1OCc1ccc(F)cc1 | -6.5* | i | -8.8* | i | i | -14 | 70%* | 39%* | 28%*
Fc1ccccc1COc1ccc(-c2nnn(Cc3ccccc3F)n2)cc1 | -0.1 | i | i | i | i | -6 | i | i | i
CCc1nnc(NS(=O)(=O)c2ccc(NCc3cc(Cl)cc(Cl)c3O)cc2)s1 | 0.34 | i | i | i | i | -20 | i | i | i
Cc1cccc(NC(=S)N/N=C(\c2ccccc2)C(C)C)c1 | -0.32 | i | i | i | i | -3 | i | i | i
N=c1n(CC(=O)c2ccc(Br)s2)c2ccccc2n1Cc1ccccc1 | 0.03 | i | -10* | i | i | -21 | 52%* | i | 30%*
CC1CN(C(=O)Nc2ccc3c(c2)OCO3)CC(C)O1 (stereo not given) | -0.06 | i | i | i | i | -4 | · | · | ·
CSC1=C(C#N)C(c2sccc2C)CC(=O)N1 (stereo not given) | -0.91 | i | i | i | i | -3 | · | · | ·
COCCOC(=O)C1=C(C)NC(C)=C(C(=O)OCCOC)C1/C=C/c1ccccc1OC | -1.9 | i | i | i | i | -7 | i | i | i
Cc1ccc(SCc2ccc(C(=O)N3CCCC3)cc2)cc1 | -1.7 | i | i | i | i | 5.7* | i | i | i
O=C1C(Cc2ccccc2)Nc2ncnc(N3CCc4ccccc4C3)c2N1Cc1ccc(Cl)cc1 (stereo not given) | 0.11 | i | -10* | i | i | -11 | 46%* | i | 36%*
CC(=C/c1ccccc1)/C=N/NC(=O)c1nnn(-c2nonc2N)c1CN1CCC(C)CC1 | -1.8 | i | i | i | i | -10 | · | · | ·
COc1ccc(/C=N\NC(=O)c2cc(O)c(O)c(O)c2)cc1CN1CCN(c2ccc(F)cc2)CC1 | -3.8 | i | i | i | i | -11 | i | i | i
O=C(O)CN1C(=O)/C(=C\c2cccc(OCc3ccc(Cl)cc3Cl)c2)SC1=S | -1.9 | i | i | i | i | -2 | i | i | i
CC(C)NC(=O)Nc1cccc(Cl)c1 | -1.7 | i | i | i | i | -12 | · | · | ·
Cc1ccc(NC(=O)C2CCN(c3ncnc4sc(C)c(C)c34)CC2)cc1S(=O)(=O)N(C)C | 1.9 | i | i | i | i | -12 | · | · | ·
CSCc1ccc(C(=O)N2CCCC(Nc3ccc4c(c3)OCCO4)C2)o1 (stereo not given) | 0.76 | i | i | i | i | -8 | i | i | i
COc1ccc(CC(=O)NC(C)c2nnc(SCC(=O)c3ccc(OC)cc3)n2C)cc1 (stereo not given) | 0.43 | i | i | i | i | -13 | · | · | ·
O=C1c2ccccc2C2=Nc3ccccc3SC(c3cccc(F)c3)C12 (stereo not given) | -1.1 | i | -15* | i | i | -4 | 56%* | i | 56%*
CC(C)(C)OC(=O)NCCCCCc1nnc(SCc2ccccc2)o1 | -4.1 | i | i | i | i | -7 | · | · | ·
Cc1ccc(S(=O)(=O)N/N=c2\oc3ccccc3cc2C(=O)Nc2cccc(C)c2)cc1 | 0.9 | · | i | i | i | -4 | · | · | ·
COc1ccc(CN=Cc2c(C(F)(F)F)[nH][nH]c2=O)cc1 | 0 | i | -11* | i | i | -10 | 27%* | i | i
COc1ccc2c(c1)OC[C@H]1[C@H]2N2C(=O)CN(Cc3ccc(C)cc3)C(=O)[C@@]2(C)[C@H]1c1ccccc1 | · | i | · | · | · | · | · | · | ·
CCC(C)NC(=S)N(Cc1cc2cc(C)ccc2n2nnnc12)CC(C)(C)NC(C)C (stereo not given) | 1.8 | i | i | i | i | -1 | · | · | ·
Cn1nnnc1SCC(=O)Nc1ncc(Cl)cc1Cl | -0.42 | i | i | i | i | -10 | · | · | ·
SMILES | Kir21 inh | KCNK3 block | KCNK9 block | KCNQ1 inh | KCNQ1 act | hERG rescue | KCNK9 block conf | Kir21 sel | HEK293 Tl ctr
Cc1snc(SCc2ccc(Cl)cc2)c1C#N | -1.5 | i | i | i | i | -7 | · | · | ·
O=[n+]1c2c(n([O-])c3cc(F)c(N4CCCC4)cc31)CCC2 | -7.4 | i | i | i | i | -28 | · | · | ·
Cc1ccc(-c2nc3c(c(=O)c4ccccc4n3C)c(=O)n2-c2ccc(F)cc2)cc1 | 0.01 | i | i | i | i | -8 | · | · | ·
O=C(NCc1ccncc1)C(=O)N/N=C/c1ccccn1 | 1.7 | i | i | i | i | -12 | · | · | ·
CCOc1ccc2nc(N(CCN(C)C)C(=O)c3cc4ccccc4cc3OC)sc2c1 | 2.4 | i | i | i | i | -18 | · | · | ·
CCC(OC(=O)c1nsc(Cl)c1Cl)C(=O)NC(C)(C)C (stereo not given) | -1.9 | i | i | i | i | -4 | · | · | ·
S=C(N/N=C/c1ccc(Br)cc1)N1CCCCC1 | 2.1 | i | i | i | i | -5 | · | · | ·
COc1ccccc1N1CCN(C(=O)c2sc3ncnc(N4CCN(c5ccccn5)CC4)c3c2C)CC1 | 0.23 | i | i | i | i | -15 | · | · | ·
NNc1nc(C(F)(F)F)nc2ccccc12 | -0.02 | i | i | i | i | -4 | · | · | ·
CCN(CC)c1ccc(S(=O)(=O)N2CCOCC2)cc1NC(=O)Cn1nc(C)c([N+](=O)[O-])c1C | · | i | · | · | · | · | · | · | ·
COc1cc(/C=N/OCC(=O)NC2CCCCC2)ccc1OCc1ccccc1 | -0.55 | i | i | i | i | -2 | · | · | ·
CC(=O)Oc1ccc(N(C(C)=O)S(=O)(=O)c2ccc3ccccc3c2)cc1 | -0.64 | i | i | i | i | -1 | · | · | ·
CCOC(=O)c1c(NC(=O)C2CCN(S(=O)(=O)c3cccs3)CC2)sc(C)c1C | 0.35 | i | i | i | i | -6 | i | i | i
